Rtt109 HAT inh: inhibitors of Candida albicans Rtt109/Vps75 histone acetyltransferase; Q5AAJ8; inhibition, % at 34.9 µM; purified Rtt109/Vps75, ThioGlo CoA-SH fluorescence, 4 h; AID 540336; hit rate 0.16% among 330,000;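 active = inhibition of at least 50% in every replicate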
Target sequence (Q5AAJ8 whole entry, looked up): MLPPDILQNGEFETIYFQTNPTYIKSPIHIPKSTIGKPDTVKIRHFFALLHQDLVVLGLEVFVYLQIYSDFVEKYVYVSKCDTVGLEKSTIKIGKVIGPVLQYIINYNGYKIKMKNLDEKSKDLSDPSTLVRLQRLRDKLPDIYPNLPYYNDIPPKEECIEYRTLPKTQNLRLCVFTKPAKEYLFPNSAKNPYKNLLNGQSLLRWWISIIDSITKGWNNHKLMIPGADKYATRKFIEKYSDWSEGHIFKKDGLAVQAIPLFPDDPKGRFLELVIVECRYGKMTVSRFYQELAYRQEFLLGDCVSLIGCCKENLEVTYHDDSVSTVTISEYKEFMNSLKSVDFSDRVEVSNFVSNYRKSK
ARFGAP1 inhibitor: inhibitors of rat ARFGAP1. Arfgap1-stimulated ARF1 GTP hydrolysis, GDP FP detection. inhibition, % at 16.5 µM. hit rate 0.26% among 360,000;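 active = inhibition above a per-plate limit, mean inhibition of low control wells plus 3 SD, cut at about 25% in these data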;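 also: 0% = DMSO wells with enzyme and 100% = wells lacking Arfgap1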
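system = rat Arfgap1 catalytic domain, aa 1-136 | technique = FP, GDP Alexa 633 tracer displaced from anti-GDP antibody, 620/688 nm | compound = one concentration, 16.5 µM, DMSO 1.26% | medium = HEPES-based buffer, pH 7.5 | timing = compound-enzyme preincubation 20 min, reaction 120 min, detection 60 min, 25 °C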
Efflux pump inh: inhibitors of Candida antifungal efflux pumps expressed in yeast | S. cerevisiae Candida pump triplex, Nile Red efflux | inhibition, % at 10 µM | hit rate 0.44% among 330,000;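 active = plate passing quality check with inhibition over a set limit, or well fluorescence over plate mean plus 4 SD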;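 also: Nile Red retained in pooled yeast measured as flow cytometry median fluorescence; 0% = buffer negative control and 100% = Enniatin B positive control; higher means more Nile Red kept so more efflux inhibition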
ASAP1 inh: blocks human ASAP1-stimulated Arf1 GTP hydrolysis. Q9ULH1. GDP FP detection. inhibition, % at 16.5 µM. hit rate 0.19% among 360,000. AID 624377; in the data active = inhibition above about 25%;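 also: 0% = vehicle with enzyme and substrate and 100% = no enzyme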
FGF22 binding: FGF22 (human) thermal shift binding; hit rate 1.5% among 340,000; recombinant FGF22 thermal shift, SYPRO orange fluorescence; percent of sucrose octasulfate shift, DMSO zero; activity (Tm shift, normalised), % at 9.99 µM; Q9HCT0;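 active = mean Tm shift, scaled 0 neutral to 100 positive control, at about 1.3% or above, every replicate too, limit read from the data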
Starred values were filed as active, the others as inactive; . = not tested or not shown. An excerpt weighted towards active compounds, which were near 1.9% of everything screened.

SMILES	Rtt109 HAT inh	ARFGAP1 inhibitor	Efflux pump inh	ASAP1 inh	FGF22 binding
CC[C@@]1(C(=O)OC)N[C@H](CN(C)C(=O)c2ccc(C)cc2)[C@@H]2C(=O)N(C)C(=O)[C@@H]21	1	0	0	6	44*
COc1ccc(NC(=S)Nc2ccc(OC(F)F)cc2)cn1	7	-2	0	-2	43*
CC(=O)Nc1ccc(C(=O)Nc2nc(-c3ccccn3)cs2)cc1	-7	7	0	-1	44*
CCC(CC)NC(=O)Nc1cccc(C)c1C	.	-3	0	-11	43*
CCOC(=O)C1=C(C)NC(=O)NC1C (configuration not stated)	-4	0	0	-9	.
Cc1ccc(S(=O)(=O)N2CCCCC2)cc1NC(=O)CSc1nncn1-c1ccccc1	.	6	0	13	43*
CCOc1cc(/C=N/NC(=O)CSc2nncn2C)ccc1OCC(N)=O	-2	1	0	1	0
CC(C)(C)c1ccc(C(CC(=O)O)NC(=O)c2ccccc2F)cc1 (configuration not stated)	-2	-2	0	-4	43*
CC1CC(C)CN(C(=O)COC(=O)CCC(=O)c2cccs2)C1 (configuration not stated)	0	4	0	-3	44*
COc1ccc([C@H]2[C@H](C(=O)C(C)(C)C)N3N=Cc4ccccc4C3[C@]23N=C(c2ccccc2)OC3=O)cc1OC (some centres not stated)	2	.	0	.	.
COc1ccc(CNC(=O)CN2CCN(S(=O)(=O)c3cccs3)CC2)cc1OC	-9	0	0	-4	43*
CC1(C)O[C@@H]2[C@H](O1)[C@@H](O)C[C@H]2n1cnc2c(Cl)ncnc21	.	13	.	-4	0
O=C(O)CSc1nnnn1C1CCCCC1	1	-3	0	-4	43*
COc1cc(C(=O)NNC(=O)CNC(=O)C2CCCCC2)ccc1OC(C)C	-3	8	0	2	0
CCn1c(SCC(=O)N2CCCC2)nc2ccccc21	3	-2	0	11	44*
CC(C)(C)c1ccc(S(=O)(=O)NC(=O)C2(C)CCN2C(=O)Cc2ccc(Cl)cc2Cl)cc1 (configuration not stated)	.	-3	.	3	0
O=C(O)CNS(=O)(=O)/C=C/c1ccccc1	-4	17	0	3	1
COc1cccc(-c2cc(C(=O)NCC3CCCO3)c3cc(C)cc(C)c3n2)c1 (configuration not stated)	-8	-4	0	8	0
N#CC1=C(N)Oc2ccc3ccccc3c2C1c1cccnc1 (configuration not stated)	19	-7	.	1	43*
OCCC1CN(Cc2nc(-c3ccc(F)cc3)cs2)CCN1CCc1ccccc1 (configuration not stated)	0	4	0	3	0
S=c1nc(C2COc3ccccc3O2)[nH][nH]1 (configuration not stated)	0	-7	0	-5	43*
Cc1cc(OCC(=O)Nc2nnc(C3CC3)s2)ccc1Cl	.	6	.	4	0
C[C@H](CO)N1C[C@H](C)[C@H](CN(C)Cc2ccc3c(c2)OCO3)Oc2c(NC(=O)c3ccncc3)cccc2C1=O	.	.	.	.	1
CCN(CC)c1ccc(-n2c(C)cc(C=O)c2C)cc1	1	-1	0	2	.
Cc1ccc(SCC(=O)Nc2cc([N+](=O)[O-])ccc2O)cc1	6	-15	0	-9	43*
COCC(=O)N1CC2(C1)[C@@H](c1ccc(-c3cccc(C)c3)cc1)[C@@H](CO)N2C(=O)C1CC1	.	.	.	.	1
Fc1ccc(C2CC(c3ccco3)=Nc3ccccc3S2)cc1 (configuration not stated)	56*	5	0	3	0
C#CCOCCOCCOCCNc1nc(N2CCN(C(=O)C([C@@H](C)O)n3cc([C@@H](N)CCCCN)nn3)CC2)nc(N2CCN(C(=O)[C@H](CCCCN)n3cc([C@@H](N)[C@H](C)CC)nn3)CC2)n1 (some centres not stated)	1	-7	0	6	0
COc1cc(Cl)c(C)cc1NC(=O)CCN1C(=O)NC(C)(C)C1=O	-5	0	.	7	43*
COc1cc(CC(=O)N(CC(C)C)C2CCS(=O)(=O)C2)cc(OC)c1OC (configuration not stated)	4	7	0	1	43*
